Measurements published in PubChem BioAssay.
Records with an inconclusive call do not appear.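 The calls were made as follows, unless noted: active = viability increase at or above a cutoff of the median across tested compounds plus 3 SD (cut at about 8.5% in these data, passing the limit was not always enough); inconclusive = some gains above the cutoff, reason not given; inactive = the rest.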

Key:
[1] = S. cerevisiae growth inhibition in permissive medium (OD615), pilot counter-assay for S. cerevisiae lifespan shortening project, permissive growth control (AID 705;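 active = growth inhibition above 25% in both replicates, a cutoff set 3 SD above the mean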); conditions: OD615, 24 h, at 10 µM, active compounds read high
In short: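 assay system = Saccharomyces cerevisiae strain carrying genetically modified DeaD replicative-lifespan system | technique = absorbance (optical density) at 615 nm | buffer or medium = permissive raffinose/galactose medium | timing = cells pre-grown 4 h, then 24 h compound exposure, 30 °C humidified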

[2] = S. cerevisiae growth inhibition in restrictive medium, OD615, pilot screen, restrictive growth control, yeast lifespan reduction project (AID 706;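 active = growth inhibition above a set limit, 3 SD over mean compound inhibition, in both replicates, cut at about 43% in these data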;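 also: modified DeaD lifespan yeast strain shifted to restrictive glucose medium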); conditions: OD615, 48 h, at 10 µM, active compounds read high
In short: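 System: modified S. cerevisiae. Buffer or medium: CSMM-D glucose medium. Incubation: 4 h pre-growth plus 48 h compound exposure, 30 °C. Detection: absorbance (optical density) measured at 615 nm.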

[3] = doxorubicin toxicity protection in MRP-1 cells – H69AR cells, CellTiter-Glo, duplicate, MRP-1 activator project, pilot screen (AID 807); conditions: H69AR viability with doxorubicin, CellTiter-Glo luminescence; at 10 µM; active compounds read high;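 also: compound pretreatment 18-22 h then 72 h combined with doxorubicin; 0% = doxorubicin alone and 100% = vehicle without doxorubicin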
[4] = viability of HCT116 without oncogenic beta-catenin – human colon tumor cells, pilot screen (AID 823;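 active = cell viability at or below a set limit in both duplicate runs, the limit being the all-compound median minus 4 SD, cut at about 23% in these data, passing the limit was not always enough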;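 also: 0% = wells killed by 20 µM Hyamine and 100% = untreated DMSO cell wells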); conditions: HCT116 beta-catenin knockout viability, CellTiter-Glo, 60 h; at 10 µM; active compounds read low
[5] = viability of PTEN-null HCT116 cells – cell-based, HCT116 clonal line, CellTiter-Glo, pilot screen (AID 824;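 active = viability at or below 27.92% in each of two runs, the all-compound median minus 4 SD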;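 also: 0% = 20 µM Hyamine control and 100% = vehicle cell control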); conditions: HCT116 PTEN-deleted viability, 60 h, at 10 µM, active compounds read low
[6] = RAM pathway blockade in budding yeast – dse1pr::URA3 reporter, 5-FOA selection, pilot screen (AID 869;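 active = inhibition over a set limit, the all-compound mean plus 3 SD, in both replicate runs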;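 also: 0% = DMSO wells with no growth and 100% = 10 µM 1-NA-PP1 with full growth; RAM network block rescues cells from 5-FOA so hits raise OD615 growth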); conditions: S. cerevisiae dse1pr::URA3 5-FOA growth, OD615, 2 d; at 10 µM; active compounds read high; strain carries analog-sensitive mutant Cbk1 kinase
[7] = RAM signaling pathway blockade in yeast – S. cerevisiae, Pdr1DBD-CYC8 efflux-inhibited sensitized strain, primary screen (AID 1298;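 active = RAM network inhibition above 8.4% in each of two replicates, 3 SD over the compound average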;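 also: 0% = DMSO untreated cells without growth and 100% = 10 µM 1-NA-PP1 full growth; higher means more yeast growth rescued from 5-FOA killing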); conditions: S. cerevisiae cbk1-as DSE1-URA3 strain, 5-FOA growth OD615, 2 d; at 50 µM; active compounds read high

Cc1cc(C(=O)OCc2nnc(-c3ccccc3)o2)c(C)n1-c1ccccc1
inactive: growth inhibition [1] -4.06% | growth inhibition [2] -12% | viability increase [3] -1.07% | viability [4] 84.4% | viability [5] 80.6% | inhibition [6] 0.125% | RAM network inhibition [7] 2.44%

Cc1noc(C)c1S(=O)(=O)N(CC(=O)NCc1ccc2c(c1)OCO2)c1ccc(C(C)C)cc1
inactive: growth inhibition [1] -13.7% | growth inhibition [2] -8.46% | viability increase [3] -2.92% | viability [4] 82.7% | viability [5] 76.2% | inhibition [6] -0.54% | RAM network inhibition [7] 6.57%

CCCN1C(=O)c2cc(C(=O)NC3CCCC3)ccc2C1O (stereo not drawn)
inactive: growth inhibition [1] -10.3% | growth inhibition [2] -1.61% | viability increase [3] -2.46% | viability [4] 103% | viability [5] 95.5% | inhibition [6] 0.125% | RAM network inhibition [7] 9.43%

Cc1ccc2c(c1)c1c(n2CC(O)CN2C(=O)CNC2=O)C(=O)CCC1 (stereo not drawn)
inactive: growth inhibition [1] 3.38% | growth inhibition [2] 7.05% | viability increase [3] 4.52% | viability [4] 101% | viability [5] 101% | inhibition [6] 1.74% | RAM network inhibition [7] 3.57%

COc1cccc(C(=O)Nc2cc(=O)n(C)c(=O)n2C)c1OC
inactive: growth inhibition [1] -1.72% | growth inhibition [2] -6.04% | viability increase [3] -2.46% | viability [4] 105% | viability [5] 98.8% | inhibition [6] 1.94% | RAM network inhibition [7] 1.14%

Cc1cc2cc(CNC(=O)c3ccc(S(=O)(=O)N4CCCCC4)cc3)ccc2n1C
inactive: growth inhibition [1] 14.5% | growth inhibition [2] 11.4% | viability increase [3] -0.91% | viability [4] 97.4% | viability [5] 94.2% | inhibition [6] 1.04% | RAM network inhibition [7] 3.71%

Cc1cc(N2CCN(C(c3ccccc3)c3ccc(Cl)cc3)CC2)n2ncnc2n1 (stereo not drawn)
inactive: growth inhibition [1] -1.52% | growth inhibition [2] 7.98% | viability increase [3] -4.33% | viability [4] 66.1% | viability [5] 63.2% | inhibition [6] 0.13% | RAM network inhibition [7] 3.39%

O=C(O)C1CCCN1S(=O)(=O)c1cc(Cl)ccc1Cl (stereo not drawn)
inactive: growth inhibition [1] -3.73% | growth inhibition [2] -6.05% | viability increase [3] 1.55% | viability [4] 92.5% | viability [5] 102% | inhibition [6] 0.535% | RAM network inhibition [7] 4.12%

O=C(C1CCN(S(=O)(=O)c2ccc(F)cc2)CC1)N1CC=C(c2ccccc2)CC1
inactive: growth inhibition [1] -0.895% | growth inhibition [2] -21% | viability increase [3] -2.73% | viability [4] 91% | viability [5] 89.7% | inhibition [6] 1.03% | RAM network inhibition [7] 1.27%

COC(=O)CSC1=C(C#N)C(c2ccc(C(C)C)cc2)CC(=O)N1 (stereo not drawn)
inactive: growth inhibition [1] -0.135% | growth inhibition [2] -3.29% | viability increase [3] 0.86% | viability [4] 89.8% | viability [5] 89.3% | inhibition [6] 3.04% | RAM network inhibition [7] 4.09%

CN1C(=O)CC(N2CCC(c3nc4ccccc4[nH]3)CC2)C1=O (stereo not drawn)
inactive: growth inhibition [1] -11.7% | growth inhibition [2] -11.2% | viability increase [3] -0.66% | viability [4] 112% | viability [5] 98.9% | inhibition [6] 3.77% | RAM network inhibition [7] 3.31%

C=CCNC(=O)COc1ccc(Br)cc1Cl
inactive: growth inhibition [1] -15.7% | growth inhibition [2] -6.88% | viability increase [3] 1.27% | viability [4] 99% | viability [5] 91.2% | inhibition [6] 1.36% | RAM network inhibition [7] 9.74%

Cc1cc(C)cc(Nc2cc(C)nc3nc(C)nn23)c1
inactive: growth inhibition [1] -3.56% | growth inhibition [2] 11.6% | viability increase [3] -2.41% | viability [4] 95.9% | viability [5] 90.8% | inhibition [6] 1.87% | RAM network inhibition [7] -0.26%

N#CC1=C(N)C(C#N)(C#N)C2(C(=O)Nc3ccccc32)C2CCCC=C12 (stereo not drawn)
inactive: growth inhibition [1] 5.05% | growth inhibition [2] -12.2% | viability increase [3] -4.96% | viability [4] 91.5% | viability [5] 82.6% | inhibition [6] 0.71% | RAM network inhibition [7] 0.83%

CCOC(=O)CC1C(=O)NCCN1C(=O)c1cc2c(=O)n3ccccc3nc2s1 (stereo not drawn)
inactive: growth inhibition [1] -13.7% | growth inhibition [2] 0.575% | viability increase [3] 1.22% | viability [4] 95.3% | viability [5] 95.5% | inhibition [6] 1% | RAM network inhibition [7] 6.8%

COc1cccc(C2CC(c3ccc(C(C)C)cc3)n3nc(N)nc3N2)c1 (stereo not drawn)
inactive: growth inhibition [1] -2.39% | growth inhibition [2] 3.09% | viability increase [3] 0.91% | viability [4] 97.1% | viability [5] 95.7% | inhibition [6] 1.5% | RAM network inhibition [7] 3.94%

Cc1nnc(NC(=O)CSc2cn(Cc3ccccc3)c3ccccc23)s1
inactive: growth inhibition [1] -8.99% | growth inhibition [2] -0.275% | viability increase [3] -2.83% | viability [4] 82.2% | viability [5] 81.2% | inhibition [6] 2.86% | RAM network inhibition [7] 2.77%

CN(C)c1ccc(C2N3CC4(C)CN2CC(C)(C3)C4O)cc1 (stereo not drawn)
inactive: growth inhibition [1] -21.5% | growth inhibition [2] -10.9% | viability increase [3] 0.46% | viability [4] 101% | viability [5] 99% | inhibition [6] 2.33% | RAM network inhibition [7] 2.42%

CCOC(=O)C1CCCN(C(=O)c2cn(CC(C)C)c(=O)c3cc(OC)c(OC)cc23)C1 (stereo not drawn)
inactive: growth inhibition [1] -8.41% | growth inhibition [2] -15.7% | viability increase [3] -3.43% | viability [4] 97% | viability [5] 95% | inhibition [6] 0.555% | RAM network inhibition [7] 0.93%

CCOC(=O)C1CCN(CC(O)COc2ccc(C(C)=O)cc2)CC1 (stereo not drawn)
inactive: growth inhibition [1] -1.86% | growth inhibition [2] -5.14% | viability increase [3] -0.88% | viability [4] 97.6% | viability [5] 91.6% | inhibition [6] 0.87% | RAM network inhibition [7] 2.51%

Cn1nc(-c2ccc(Cl)cc2)c2cc(C(=O)NC3CC3)sc21
inactive: growth inhibition [1] -7.08% | growth inhibition [2] -1.2% | viability increase [3] -6.68% | viability [4] 83.6% | viability [5] 84.2% | inhibition [6] 3.62% | RAM network inhibition [7] 3.94%

Cc1nc2c(c(C)nn2-c2ccccc2)c(C)c1Cl
inactive: growth inhibition [1] -4.98% | growth inhibition [2] -5.5% | viability increase [3] -2.73% | viability [4] 88.6% | viability [5] 87.9% | inhibition [6] 3.09% | RAM network inhibition [7] 2.46%

CCOC(=O)C1=C(C)N=c2s/c(=C\C(=O)OC)c(=O)n2C1c1ccc(OC)cc1 (stereo not drawn)
inactive: growth inhibition [1] -2.88% | growth inhibition [2] 11.6% | viability increase [3] -2.64% | viability [4] 100% | viability [5] 101% | inhibition [6] 1.73% | RAM network inhibition [7] 4.95%

COCCNC(=O)CN(c1ccc(C)cc1)S(=O)(=O)c1ccc(SC)cc1
inactive: growth inhibition [1] -10.6% | growth inhibition [2] -12.2% | viability increase [3] -0.9% | viability [4] 96.2% | viability [5] 84.2% | inhibition [6] 0.71% | RAM network inhibition [7] 5.17%
